Furin inhibitor: human furin inhibitors, primary screen, biochemical, fluorescence intensity; 0.061% of 220,000 active; P09958; inhibition, % at 20 µM or 30 µM; purified furin, fluorogenic substrate cleavage; AID 463115, 2010; in the data active = inhibition above about 25%
Target sequence (P09958 108-714 limits assumed): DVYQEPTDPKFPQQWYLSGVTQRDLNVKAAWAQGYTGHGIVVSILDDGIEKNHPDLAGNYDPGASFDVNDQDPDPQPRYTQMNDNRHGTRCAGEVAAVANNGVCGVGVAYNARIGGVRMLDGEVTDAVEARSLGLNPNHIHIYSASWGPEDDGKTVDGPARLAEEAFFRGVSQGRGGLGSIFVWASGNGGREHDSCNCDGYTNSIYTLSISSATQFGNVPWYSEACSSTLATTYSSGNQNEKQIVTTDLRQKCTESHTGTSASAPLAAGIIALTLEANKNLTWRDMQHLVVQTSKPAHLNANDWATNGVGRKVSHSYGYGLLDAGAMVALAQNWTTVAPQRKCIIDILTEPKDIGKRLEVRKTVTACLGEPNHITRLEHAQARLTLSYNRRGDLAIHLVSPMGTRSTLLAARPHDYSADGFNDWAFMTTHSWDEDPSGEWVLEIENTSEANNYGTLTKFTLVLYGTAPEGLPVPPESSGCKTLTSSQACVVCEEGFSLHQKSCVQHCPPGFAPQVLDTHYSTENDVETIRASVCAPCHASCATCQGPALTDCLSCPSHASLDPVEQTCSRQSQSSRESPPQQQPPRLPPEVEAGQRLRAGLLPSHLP
KCC2 mod: KCC2 cotransporter modulators, thallium flux, primary screen, cell-based, HEK293 KCC2, FluoZin-2 fluorescence, MLSMR. KCC2 cells, thallium flux FluoZin-2 fluorescence. 2.2% of 190,000 active. B-score of Tl+ flux slope (higher = more flux/activation; lower = inhibition) at 10 µM. Solute carrier family 12 member 5 (Homo sapiens), Q9H2X9. AID 1456, 2008;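 active = thallium flux slope and its plate-corrected score both differing from the plate sample mean at a set confidence after two filtering rounds, in either direction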;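 also: slope of fluorescence scaled to starting intensity during 10 to 20 s after thallium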
NPY2 pot ag: NPY-Y2 potentiators or agonists, primary screen, cell-based; Neuropeptide Y receptor type 2 (Homo sapiens), P49146; cells expressing NPY-Y2, potentiator/agonist read-out; activation, % at 3.6 µM; 0.45% of 220,000 active; AID 1359, 2008; in the data active = activation above about 27%;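 also: cells stimulated with NPY near EC25 plus isoproterenol at EC100; 0% = vehicle plus submaximal agonist and 100% = vehicle plus saturating agonist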
NPY1 pot ag: NPY-Y1 receptor potentiators or agonists, primary screen, cell-based. NPY-Y1 expressing cells, potentiator/agonist activation. activation, % at 3.6 µM. 0.37% of 220,000 active. AID 1304, 2008; in the data active = activation above about 33%, passing the limit was not always enough;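 also: cells stimulated with NPY at EC10 then isoproterenol at EC100; 0% = low agonist plus stimulus and 100% = saturating agonist plus stimulus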
NPY-Y1 antag: NPY-Y1 receptor antagonists, primary screen, cell-based | HEK293-CNG Y1 cells, membrane potential fluorescence; NPY at EC95, then isoproterenol | 1% of 200,000 active | Neuropeptide Y receptor type 1 (Homo sapiens), P25929 | inhibition, % at 3.6 µM | AID 1040, 2008;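 active = inhibition above the campaign mean inhibition of all tested compounds plus 3 SD, cut at about 20% in these data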;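 also: 0% = DMSO wells given NPY plus isoproterenol and 100% = isoproterenol alone without NPY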
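Test system: HEK293 cells co-expressing NPY Y1 receptor and cyclic-nucleotide gated channel; Also added: NPY (25 nM), isoproterenol (1 µM), Ro 20-1724 (25 µM); Compound dosing: one concentration, 3.6 µM, in 0.4% DMSO; Timing: dye 3 h, compound 60 min room temperature, stimulation 45 min; Technique: Membrane-potential fluorescent dye readout.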
NPY Y2 blocker: NPY-Y2 receptor antagonists, primary screen, cell-based. Neuropeptide Y receptor type 2 (Homo sapiens), P49146. NPY-Y2 expressing cells, antagonist mode. inhibition, % at 2.7 µM. 0.99% of 140,000 active; in the data active = inhibition above about 17%;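 also: 0% = vehicle with agonist challenge and 100% = reference antagonist with challenge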
KCC2 sec1: KCC2 modulators in sodium-free buffer, confirmation, cell-based, HEK293 KCC2, thallium flux, secondary assay. normalised thallium flux (F/F0 slope) at 10 µM. FluoZin2 fluorescence; active compounds read high. shares compounds with KCC2 mod. 15% of 3,700 active. AID 1713, 2009;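 active = thallium flux slope above the same plate's solvent-only control mean plus 3 SD; inconclusive = the two replicate wells disagree; inactive = no significant difference from solvent-only control wells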
KCC2 bumet counter: thallium flux persisting under bumetanide in KCC2 cells, confirmation, counter-screen for KCC2 modulator project, cell-based, HEK293 KCC2, FluoZin2, secondary assay 3; shares compounds with KCC2 mod; HEK293-KCC2 + bumetanide/ouabain; active compounds read high; normalized thallium flux at 10 µM; 49% of 3,700 active; AID 1714, 2009;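 active = thallium entry rate above the same plate's blocked-transporter control wells by more than 3 SD; inconclusive = the two repeat wells disagree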;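 also: raw slope of fluorescence over initial fluorescence between 10 and 20 s after thallium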
KCC2 secondary2: KCC2 modulators without ouabain present, confirmation, cell-based, HEK293 KCC2, thallium flux, FluoZin2, secondary assay 2. normalized thallium flux at 10 µM. thallium flux FluoZin2 fluorescence; actives lie on both sides; F/F0 rise rate, 10–20 s post-thallium. AID 1715, 2009. 23% of 3,700 active. shares compounds with KCC2 mod;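 active = thallium flux slope more than 3 SD above or below the plate's solvent-only control mean, mostly below; inconclusive = the two repeat wells disagreed; inactive = no significant shift from solvent-only controls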;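 also: raw slope with 0.1% DMSO as baseline and bumetanide as block control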
HEK counter1: thallium flux modulation in parental HEK cells, confirmation, counter-screen for KCC2 modulator project, cell-based, counterscreen 1; shares compounds with KCC2 mod; HEK293 parental cells, thallium flux FluoZin2, ouabain; baseline-ratio fluorescence slope, 10–20 s after thallium; thallium flux rate (normalised fluorescence) at 10 µM; 46% of 3,700 active; AID 1716, 2009;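 active = thallium flux rate significantly above the same plate's solvent-only control wells, beyond their mean plus 3 SD; inconclusive = the two replicate wells gave conflicting results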
KCC2 retest ouab: KCC2 inhibitors and activators, ouabain retest, confirmation, HEK-KCC2 cells; shares compounds with KCC2 mod; HEK293-KCC2, thallium flux FluoZin2 fluorescence; bidirectional: low = inhibitor, high = activator; raw Tl+ flux slope (below DMSO = inhibition, above = activation) at 10 µM; 48% of 3,700 active; AID 1717, 2009;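 active = thallium flux slope beyond 3 SD from same-plate DMSO control mean in most replicates, usually higher, sometimes lower; inconclusive = repeat tests gave conflicting results; inactive = no significant difference from controls in most replicates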;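 also: slope of initial-normalized fluorescence between seconds 10 and 20 after thallium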
HEK293 Tl flux2: native HEK Tl+ uptake effects, second counter-screen – HEK cells, counterscreen 2, counter-screen for KCC2 modulator project, confirmation; shares compounds with KCC2 mod; HEK293 parental, thallium flux FluoZin-2 fluorescence slope; thallium flux slope at 10 µM; 33% of 3,700 active; AID 1718, 2009;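 active = thallium flux slope above the same plate's solvent-control mean plus 3 SD in both duplicate wells; inconclusive = duplicate wells that disagreed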;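 also: run without ouabain in cells lacking the KCC2 cotransporter; slope of fluorescence scaled to its starting value between 10 and 20 s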
Starred values were filed as active, the others as inactive. Hits are enriched below; roughly 3.7% of the tested compounds scored in any of these assays.

How did COc1ccc(NC(=S)N(CCN(C)C)C(C)c2ccco2)cc1Cl (stereo unspecified) do in these assays?
Furin inhibitor: -13; KCC2 mod: 0.01; NPY2 pot ag: 12; NPY1 pot ag: 3; NPY-Y1 antag: 6; NPY Y2 blocker: 3

How did OCCNC(=S)Nc1cc(Cl)cc(Cl)c1 do in these assays?
Furin inhibitor: -11; NPY2 pot ag: 2; NPY1 pot ag: -1

What do the screens show for `C=C(C)C1CC=C(C)/C(=N\NC(=S)Nc2ccc(C)cc2)C1` (stereo unspecified)?
Furin inhibitor: -11; KCC2 mod: 4.6*; NPY2 pot ag: -16; NPY1 pot ag: -6; NPY-Y1 antag: 6; NPY Y2 blocker: 9; KCC2 sec1: 0.0095; KCC2 bumet counter: 0.022*; KCC2 secondary2: 0.032; HEK counter1: 0.012*; KCC2 retest ouab: 0.04*; HEK293 Tl flux2: 0.011*

Results for CN1/C(=C\C(=O)COc2ccc3c(c2)OCO3)C(C)(C)c2ccccc21 ?
Furin inhibitor: 7; KCC2 mod: -4*; NPY2 pot ag: -26; NPY1 pot ag: -21; NPY-Y1 antag: 16; NPY Y2 blocker: 11; KCC2 sec1: 0.0083; KCC2 bumet counter: 0.0046; KCC2 secondary2: 0.025*; HEK counter1: 0.0064; KCC2 retest ouab: inconclusive; HEK293 Tl flux2: 0.01

How did O=C(CSc1nnc(CNc2ccccc2)o1)c1ccc2c(c1)OCCO2 do in these assays?
Furin inhibitor: -18; KCC2 mod: -4.4*; NPY2 pot ag: -21; NPY1 pot ag: -24; NPY-Y1 antag: 6; NPY Y2 blocker: 0; KCC2 sec1: 0.0059; KCC2 bumet counter: inconclusive; KCC2 secondary2: 0.024*; HEK counter1: 0.0083; KCC2 retest ouab: inconclusive; HEK293 Tl flux2: 0.011

Results for CN1/C(=C/C(=O)c2nc(S(C)(=O)=O)ncc2Cl)C(C)(C)c2ccccc21 ?
Furin inhibitor: 1; KCC2 mod: -7.2*; NPY2 pot ag: 9; NPY1 pot ag: -5; NPY-Y1 antag: 1; NPY Y2 blocker: 0; KCC2 sec1: 0.0061; KCC2 bumet counter: inconclusive; KCC2 secondary2: 0.022*; HEK counter1: inconclusive; KCC2 retest ouab: 0.013*; HEK293 Tl flux2: 0.01

What do the screens show for `O=C(NC(=S)N1CCCCCC1)c1ccccc1Cl`?
Furin inhibitor: -27; KCC2 mod: 23*; NPY2 pot ag: 3; NPY1 pot ag: 12; NPY-Y1 antag: 3; KCC2 sec1: 0.025*; KCC2 bumet counter: 0.054*; KCC2 secondary2: 0.038; HEK counter1: 0.024*; KCC2 retest ouab: 0.048*; HEK293 Tl flux2: 0.014*

What do the screens show for `O=C(/C=C/c1ccc(F)cc1)NC(=S)NC1CCCCC1`?
Furin inhibitor: -10; KCC2 mod: 1.3; NPY2 pot ag: -48; NPY1 pot ag: -17

What do the screens show for `NC(=S)N=Nc1c(O)n(Cc2ccc(Br)cc2)c2ccccc12`?
Furin inhibitor: 8; KCC2 mod: 3.4; NPY2 pot ag: -2; NPY1 pot ag: -16; NPY-Y1 antag: 3; NPY Y2 blocker: 16

What do the screens show for `CCOC(=O)C1=C(C)NC2=C(C(=O)CC(C)(C)C2)C1c1ccc(O)c(OCC)c1` (stereo unspecified)?
Furin inhibitor: 3; KCC2 mod: 0.82; NPY2 pot ag: -40; NPY1 pot ag: -15

How did CCN(c1cccc(C)c1)S(=O)(=O)c1cccc2nsnc12 do in these assays?
Furin inhibitor: 1; KCC2 mod: 3.9*; NPY2 pot ag: 5; NPY1 pot ag: -4; NPY-Y1 antag: 7; NPY Y2 blocker: 1; KCC2 sec1: 0.0058; KCC2 bumet counter: inconclusive; KCC2 secondary2: 0.027*; HEK counter1: 0.0059*; KCC2 retest ouab: 0.015*; HEK293 Tl flux2: 0.009*

What do the screens show for `CC12CC(NC(=O)N1c1cccc(C(=O)NCc3ccccc3)c1)c1ccccc1O2` (stereo unspecified)?
Furin inhibitor: -7; NPY2 pot ag: 7; NPY1 pot ag: 25; NPY-Y1 antag: 0; NPY Y2 blocker: -1; KCC2 sec1: 0.0072; KCC2 bumet counter: inconclusive; KCC2 secondary2: 0.03; HEK counter1: 0.0074; KCC2 retest ouab: 0.019; HEK293 Tl flux2: 0.011

Results for Cc1ccc2c(CC(=O)NCCc3ccc(S(N)(=O)=O)cc3)coc2c1 ?
Furin inhibitor: -23; KCC2 mod: -0.6; NPY2 pot ag: 16; NPY1 pot ag: 13

How did Fc1ccc(NC(=S)NNc2ncc(C(F)(F)F)cc2Cl)c(F)c1 do in these assays?
Furin inhibitor: -15; KCC2 mod: 53*; NPY2 pot ag: 1; NPY1 pot ag: 8; NPY-Y1 antag: 13; KCC2 sec1: 0.006; KCC2 bumet counter: 0.038*; KCC2 secondary2: inconclusive; HEK counter1: 0.032*; KCC2 retest ouab: 0.035*; HEK293 Tl flux2: 0.022*

How did C/C(=N\NC(=S)Nc1c(C)cccc1C)c1ccc(O)cc1 do in these assays?
Furin inhibitor: -9; KCC2 mod: 0.07; NPY2 pot ag: -14; NPY1 pot ag: 10

How did CCCOC(=O)c1ccc(NC(=O)c2ccccc2[N+](=O)[O-])cc1 do in these assays?
Furin inhibitor: -26; KCC2 mod: -0.88; NPY2 pot ag: 3; NPY1 pot ag: 16; NPY-Y1 antag: 2
